# Assay results published in ChEMBL document CHEMBL4177720, “Towards smart biocide-free anti-biofilm strategies: Click-based synthesis of cinnamide analogues as anti-biofilm compounds against marine bacteria” (Bioorg Med Chem Lett, 2018).
# Experiments:
# Pseudoalteromonas ulvae [1] = assay: Effect on cell viability of Pseudoalteromonas ulvae TC14 at 100 uM measured every hr during 6 hrs by resazurin based assay; type: organism-based
# How it was run: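 Exponential-phase cells (VNSS, 20°C, 120 rpm) were resuspended in VNSS to OD600 0.1. 20 µL inoculated into 180 µL compound in VNSS, triplicate, at 100 µM, with solvent and medium controls. OD600 was read hourly for 6 h. Resazurin (50 µM) was then added, and fluorescence after 2 h gave percent viability versus untreated.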
# Paracoccus sp. = assay: Anti-biofilm activity against Paracoccus sp. 4M6 assessed as inhibition of bacterial adhesion incubated for 15 hrs at 20 degC by Syto 61 dye based fluorimetric assay; type: functional; settings: Paracoccus sp. (in: a-proteobacteria), 4M6, 15 h
# How it was run: (§1)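 Cells were grown in VNSS at 20°C to stationary phase, centrifuged, and resuspended in artificial sea water (ASW) to OD600 0.2-0.4. Suspension (100 µL) plus 100 µL diluted compound, in triplicate, with ASW-only adhesion control, was held 15 h at 20°C. After three 36 g/L NaCl washes, adhered cells were stained 10 min at room temperature with 40 µmol/L Syto 61. Fluorescence read at ex 615/em 670 nm; EC50 from dose-response fit.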
# [2] = test system: Pseudoalteromonas lipolytica; assay: Anti-biofilm activity against Pseudoalteromonas lipolytica TC8 assessed as inhibition of bacterial adhesion incubated for 15 hrs at 20 degC by Syto 61 dye based fluorimetric assay; type: functional, organism-based; settings: TC8, 15 h; how it was run: as §1
# Pseudoalteromonas ulvae [3] = assay: Anti-biofilm activity against Pseudoalteromonas ulvae TC14 assessed as inhibition of bacterial adhesion incubated for 15 hrs at 20 degC by Syto 61 dye based fluorimetric assay; type: functional, organism-based; settings: TC14, 15 h; how it was run: as §1
# Pseudoalteromonas ulvae [4] = assay: Effect on cell growth of Pseudoalteromonas ulvae TC14 at 100 uM measured every hr during 6 hrs by turbidity (OD600) measurement
smiles,measurement,setting,value
CC1(C)S[C@@H]2[C@H](NC(=O)[C@H](N)c3ccccc3)C(=O)N2[C@H]1C(=O)O [AMPICILLIN],Activity,Pseudoalteromonas ulvae [1],Toxic
COc1cccc(CCNC(=O)c2cn(-c3cccc(OC)c3)nn2)c1,EC50,Paracoccus sp.,226 µM
same,EC50,[2],> 300 µM
same,EC50,Pseudoalteromonas ulvae [3],80.6 µM
COc1cccc(-n2cc(C(=O)NCCc3ccc(OC)c(OC)c3)nn2)c1,EC50,Paracoccus sp.,154 µM
same,EC50,[2],> 300 µM
same,EC50,Pseudoalteromonas ulvae [3],73.7 µM
COc1ccc(-n2cc(C(=O)NCCc3cccc(OC)c3)nn2)cc1,EC50,Paracoccus sp.,214 µM
same,EC50,[2],142 µM
same,EC50,Pseudoalteromonas ulvae [3],52.3 µM
same,Activity,Pseudoalteromonas ulvae [4],Non-Toxic
COc1ccc(CCNC(=O)c2cn(-c3ccc(OC)cc3)nn2)cc1,EC50,Paracoccus sp.,260 µM
same,EC50,[2],> 300 µM
same,EC50,Pseudoalteromonas ulvae [3],11.3 µM
same,Activity,Pseudoalteromonas ulvae [1],Non-Toxic
same,Activity,Pseudoalteromonas ulvae [4],Non-Toxic
COc1cccc(-n2cc(C(=O)NCCc3ccc(O)cc3)nn2)c1,EC50,Paracoccus sp.,> 300 µM
same,EC50,[2],276 µM
same,EC50,Pseudoalteromonas ulvae [3],204 µM
COc1ccc(CCNC(=O)c2cn(-c3cccc(OC)c3)nn2)cc1,EC50,Paracoccus sp.,216 µM
same,EC50,[2],> 300 µM
same,EC50,Pseudoalteromonas ulvae [3],11.4 µM
same,Activity,Pseudoalteromonas ulvae [1],Non-Toxic
same,Activity,Pseudoalteromonas ulvae [4],Non-Toxic
O=C(/C=C/c1ccc(O)cc1)NCCc1ccc(O)cc1 [N-P-COUMAROYL TYRAMINE],EC50,Paracoccus sp.,> 300 µM
same,EC50,[2],> 300 µM
same,EC50,Pseudoalteromonas ulvae [3],75.5 µM
COc1ccc(-n2cc(C(=O)NCCc3ccc(O)cc3)nn2)cc1,EC50,Paracoccus sp.,220 µM
same,EC50,[2],> 300 µM
same,EC50,Pseudoalteromonas ulvae [3],115 µM
COc1ccc(-n2cc(C(=O)NCCc3ccc(OC)c(OC)c3)nn2)cc1,EC50,Paracoccus sp.,162 µM
same,EC50,[2],> 300 µM
same,EC50,Pseudoalteromonas ulvae [3],54.6 µM
same,Activity,Pseudoalteromonas ulvae [1],Non-Toxic
same,Activity,Pseudoalteromonas ulvae [4],Non-Toxic
